CHOP inhibitor: CHOP inhibition in unfolded protein response. CHO-K1 CHOP-promoter luciferase, tunicamycin-induced, 15-18 h. inhibition, % at 10 µM. hit rate 3.8% among 220,000;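 active = compounds that reduced the stress-induced luciferase reporter signal by more than about 70% of percent inhibition, limit read from the data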
CHOP UPR activ: apoptotic UPR (CHOP) activation; CHO-CHOP luciferase reporter, luminescence; percent of tunicamycin response over DMSO baseline; activation, % at 10 µM; hit rate 0.34% among 330,000; AID 449763;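 active = at 10 µM dose, activation of 40% or more, normalized to positive control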
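System: CHO CHOP reporter cells. Amount: 500 cells per well. Buffer or medium: F12 medium, 10% FBS. Compound dosing: one dose, 10 µM in 0.5% DMSO. Incubation: 6 h compound exposure at 37 °C after overnight seeding. Technique: Steady-Glo luciferase luminescence. Benchmarks: tunicamycin and DMSO controls.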
UPR XBP1 act: activators of adaptive arm of unfolded protein response (XBP1); hit rate 0.33% among 330,000; activation, % at 20 µM; AID 463104; CHO-XBP1 luciferase reporter, IRE1-XBP1 UPR activation, luminescence; percent of tunicamycin response, DMSO as zero;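 active = versus positive control, 20 µM dose yields 30% or more activation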
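Material: CHO cell line with stable XBP1 luciferase reporter; buffer or medium: F12 medium containing 10% fetal bovine serum; compound: single point, 20 µM final compound, 1% DMSO; incubation: 6 h treatment, 37 °C; measured by: glow luminescence from Steady-Glo reagent; evaluation: activation, % of tunicamycin; control set: tunicamycin high, DMSO low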
Bfl-1 A1 inh: inhibitors of the anti-apoptotic protein A1, read as caspase activation; MEF A1-2A-BIM cells, Caspase-Glo 3/7 luminescence, 3 h; percent of clofoctol response, vehicle zero; caspase activation, % (test concentration not listed); hit rate 0.066% among 330,000;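 active = over half of replicate activation scores above 10%, or exactly half above 10 with the replicate mean above 10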
CHOP confirm: confirmation of CHOP induction inhibitors; shares compounds with CHOP inhibitor; CHO-CHOP promoter luciferase reporter, tunicamycin-induced, luminescence; inhibition, % at 10 µM; hit rate 45% among 2,100;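 active = mean of three repeat readings of reporter signal inhibition above a set limit, cut at about 70% in these data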
Each line names hits and unclear results; the compound was inactive in the other large screens (follow-up assays come after a bar, where shown). This excerpt belongs to a sample that is enriched for hits.

Cc1ccc(Cl)cc1NC(=O)COC(=O)CC1CC2CCC1C2 (configuration not stated)	CHOP inhibitor 100 | CHOP confirm inactive
COc1ccc(S(=O)(=O)NCC2(N3CCOCC3)CCCCC2)cc1OC	none (no result: CHOP inhibitor, Bfl-1 A1 inh)
CC(C)Cn1c(=O)[nH]c(=O)c2c(C(F)(F)F)cc(-c3ccccc3)nc21	CHOP inhibitor 99 | CHOP confirm 100
COc1ccc(C(=O)/C=C/C(=O)N(Cc2ccccc2OC)C(C(=O)NC2CCCCC2)c2ccncc2)c(O)c1 (configuration not stated)	none
CC/C(C)=N/NS(=O)(=O)c1ccc(C)c([N+](=O)[O-])c1	none
O=C(Cc1cccc2ccccc12)N/N=C/c1ccncc1	none
N#CCCCC#Cc1ccc2c(c1)COc1c3ccccc3nn1-2	none (no result: CHOP inhibitor)
COc1cc(-c2nc3c(c(C)nn3-c3ccccc3)c3cc(OC)c(OC)cc23)ccc1O	CHOP inhibitor 99 | CHOP confirm 83
Fc1ccc(-c2nn3c(C4COc5ccccc5O4)nnc3s2)cc1 (configuration not stated)	none
N#Cc1c(N)nc(-c2ccccc2)nc1-c1ccccc1	CHOP inhibitor 107 | CHOP confirm inactive
O=C(O)CSCC(=O)Nc1ccc(C2CCCCC2)cc1	CHOP inhibitor 99 | CHOP confirm 108
COc1ccc(C(=O)NCc2nnc(SCC(=O)Nc3cccc(F)c3)o2)cc1	none
CCCOC(=O)c1ccc(Oc2c(-c3ccc(OCC)cc3O)n[nH]c2C)cc1	CHOP inhibitor 113 | CHOP confirm 118
S=C(NCCc1ccc(Cl)cc1)Nc1ccc(Cl)cc1Cl	CHOP inhibitor 105 | CHOP confirm 95
CC(C)c1ccccc1NC(=O)COc1ccc(C(=O)NCCc2ccccc2)cc1	CHOP inhibitor 107 | CHOP confirm inactive
Cn1c2ccccc2c2cnn(CC(=O)Nc3ccccc3Br)c(=O)c21	none
Fc1ccccc1NC(=S)N(CCN1CCCCCC1)Cc1cccs1	none
Cc1ccnc(N(C(=O)c2cccs2)C(=O)c2cccs2)c1	none
CCCCn1c(N)c(N(Cc2ccccc2OC)C(=O)C(C)Oc2ccc(F)cc2)c(=O)[nH]c1=O (configuration not stated)	none (no result: CHOP inhibitor)
Cc1ccccc1OCc1nc(-c2ccccc2)no1	CHOP inhibitor 100 | CHOP confirm inactive
Cc1cccc2cc(COC(=O)c3cccc([N+](=O)[O-])c3)c(=O)[nH]c12	none
CNC(=O)/C(C#N)=C/c1ccc(-c2ccc(Cl)cc2)o1	CHOP inhibitor 97 | CHOP confirm inactive
COC(=O)Cc1csc(Nc2ccccc2)n1	none
CC(C)CC(=O)/C=C/n1c(=S)oc2ccccc21	CHOP inhibitor 108 (no result: CHOP UPR activ, UPR XBP1 act) | CHOP confirm inactive
Nc1cc(-c2ccc(Cl)cc2)nn1S(=O)(=O)c1ccc(Cl)cc1	CHOP inhibitor 108 | CHOP confirm inactive
OCCOCCNc1ncnc2c1c(-c1ccccc1)cn2-c1ccccc1	none (no result: CHOP inhibitor)
COc1cc2c(cc1/C=C1/NC(=O)N(CC(=O)Nc3ccccc3)C1=O)OCO2	CHOP inhibitor 102 | CHOP confirm inactive
CCCCCC1CC(CC(=O)NC(=S)Nc2ccccc2Cl)C(=O)O1 (configuration not stated)	none
CCOC(=O)c1cnc(-n2nc(C)cc2C)nc1Nc1ccc(O)cc1	CHOP inhibitor 104 | CHOP confirm 110
CCOC(=O)c1c(-c2ccc(C)cc2)csc1NC1=NS(=O)(=O)c2ccccc21	CHOP inhibitor 101 | CHOP confirm inactive
CC(=O)Nc1ccc(NC(=O)CSc2nnc(-c3ccco3)n2Cc2ccco2)cc1	none
Cc1c(-c2nc(N)nc(Nc3ccc(F)cc3)n2)oc2ccccc12	CHOP inhibitor 106 | CHOP confirm inactive
O=c1/c(=C\c2cccc(O)c2)sc2nc(-c3ccccc3)c(-c3ccccc3)n12	CHOP inhibitor 99 | CHOP confirm inactive
CCCc1nc(NCc2ccco2)c(C#N)c2c1COC(C)(C)C2	CHOP inhibitor 104 | CHOP confirm inactive
Cc1cccc(N2CCN(C(c3ccccc3)c3nnnn3C(C)(C)C)CC2)c1C (configuration not stated)	none
CCOC(=O)N1CCN(C(=O)/C(=C/c2cccc3ccccc23)NC(=O)c2ccc(OC)cc2)CC1	none
CN1CCN(Cc2c(O)ccc3occ(C(=O)c4ccccc4)c23)CC1	none
CN(CCCNS(=O)(=O)c1cccc2cccnc12)Cc1ccccc1	none
COc1ccc(N2C(=O)C(Cl)=C(Nc3c(C)n(C)n(-c4ccccc4)c3=O)C2=O)cc1	none
COc1ccc(-c2cn(CCC(=O)NCc3ccc(C)cc3)c(CCN)n2)cc1	none (no result: CHOP inhibitor)
COc1ccc(C(=O)NCC(O)COc2ccc(C(C)(C)C)cc2)cc1[N+](=O)[O-] (configuration not stated)	none
CCOC(=O)c1ccc(-c2ccc(/C=C(\C#N)C(=O)NCc3cccs3)o2)cc1	CHOP inhibitor 105 (no result: CHOP UPR activ, UPR XBP1 act) | CHOP confirm inactive
CC(C)c1ccccc1NC(=O)COC(=O)CNC(=O)c1ccc(Br)cc1	none
Nc1nc(-c2ccccc2)c(N=Nc2ccccc2Cl)s1	CHOP inhibitor 97 | CHOP confirm 80
Cc1ccc(-c2nnc(SCC(=O)Nc3ccc(S(=O)(=O)N4CCCCCC4)cc3)o2)cc1	CHOP inhibitor 101 (no result: Bfl-1 A1 inh) | CHOP confirm inactive
Oc1ccc(Nc2nc(N3CCCC3)c3ccccc3n2)cc1	none (no result: CHOP inhibitor)
COc1ccccc1C(=O)NC(=O)COc1cc(Cl)ccc1Cl	none (no result: CHOP inhibitor)
O=C(O)c1ccccc1-c1nc2ccccc2c(=O)[nH]1	none
O=C(CCC(=O)Nc1ccccc1Cl)N/N=C1\CCCc2ccccc21	none
Cc1cccc(NCC(=O)N/N=C\c2cccc(Oc3ccccc3)c2)c1	CHOP inhibitor 104 | CHOP confirm 81
O=C(Nc1cccc(F)c1)OC(CN1CCCCC1)C(F)(F)F (configuration not stated)	none
Cc1ccc(NCC(=O)N/N=C/c2cccc(Oc3ccccc3)c2)cc1	CHOP inhibitor 101 | CHOP confirm 85
C=CCn1c(SCC(=O)c2[nH]c(C)c(C(=O)OCC)c2C)nc2scc(-c3ccc(OC)c(OC)c3)c2c1=O	CHOP inhibitor 106 (no result: CHOP UPR activ, UPR XBP1 act) | CHOP confirm inactive
O=S(=O)(NCc1cc(-c2ccc(Cl)cc2)no1)c1ccc(Cl)cc1	CHOP inhibitor 102 | CHOP confirm inactive
Cc1cc(OCC(=O)OCC(=O)c2ccc[nH]2)ccc1Cl	none (no result: CHOP inhibitor, Bfl-1 A1 inh)
Cc1nc2oc(C(=O)c3ccc(Br)cc3)c(N)c2c2c1COC(C)(C)C2	CHOP inhibitor 101 | CHOP confirm inactive
O=C(NCCc1ccc(Cl)cc1)Nc1cccc(Cl)c1	CHOP inhibitor 100 | CHOP confirm inactive

Assay outcomes: PubChem BioAssay, several laboratories
